Compound activity deposited in PubChem BioAssay by several laboratories.
GPR7 antagonist: GPR7 receptor antagonists, primary screen, cell-based, fluorescence, single concentration; Neuropeptides B/W receptor type 1 (Homo sapiens), P48145; GPR7-expressing cells, fluorescence antagonist assay; inhibition, % at 4.4 µM; 290,000 compounds, 1.1% hits; AID 1861, 2009; in the data active = inhibition above about 16%, passing the limit was not always enough;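 note: cells stimulated with the agonist NPW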
TAAR1 antagonist: human TAAR1 antagonists, primary screen, Fluo-8 calcium fluorescence, CHO RD-HGA16 cells; Trace amine-associated receptor 1 (Homo sapiens), Q96RJ0; antagonist; inhibition, % at 3 µM; 360,000 compounds, 1.5% hits;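 active = inhibition above a per-plate cutoff, the mean inhibition of test compounds on that plate plus 3 SD, cut at about 49% in these data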
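Material: CHO RD-HGA16 cells bearing hTAAR1; compound dosing: one-point dosing, 3 µM nominal final; schedule: dye loading 75 min at 37 °C, then 30 min room temperature; measured by: calcium fluorescence with Fluo-8; control set: vehicle and agonist controls; replication: n of 1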
TRPML3 ag: human TRPML3 channel agonists, primary screen, cell-based, HEK293 TRPML3-YFP, Fluo-8 calcium fluorescence, 3 µM. 220,000 compounds, 0.29% hits. AID 1448, 2008. activation, % at 3 µM. Mucolipin-3 (Homo sapiens), Q8TDD5. 100% = the carbachol control signal;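 active = activation above its plate's cutoff, the mean activation of the plate's test wells plus 3 SD, cut at about 12% in these data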
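Test system: TRPML3-YFP stable HEK293 cells. Doses: single point at 3 µM. Incubation: dye loading 1 h 37 °C then 30 min ambient, 125 s read. Signal: Fluo-8 calcium dye fluorescence, ex 470-495, em 515-575 nm. Measure: percent activation from peak-to-basal fluorescence ratio, scaled between DMSO and carbachol.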
TAAR1 agonist: human TAAR1 agonists, primary screen, Fluo-8 calcium fluorescence, CHO RD-HGA16 cells; Trace amine-associated receptor 1 (Homo sapiens), Q96RJ0; vehicle wells 0%, saturating PEA agonist 100%; activation, % at 3 µM; 360,000 compounds, 0.99% hits;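 active = activation above the mean activation of all test compounds in the run plus 3 SD, cut at about 38% in these data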
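Assay system – CHO-derived RD-HGA16 cells with stable Gα16 and human TAAR1 · Compound dosing – one-point dosing at 3 µM (nominal) · Incubation – 17-24 h seeding, 75 min 37 °C dye, 30 min RT · Measured by – kinetic Fluo-8 calcium fluorescence · Control set – DMSO vehicle as 0%, PEA at EC100 as 100% · Repeats – single well for each compound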
LANA-H2A inh: blockers of LANA interaction with H2A/H2B – biochemical, FP readout, HTS, primary screen; cell-free LANA-H2A/H2B peptide, fluorescence polarization; inhibition, % (no concentration beside the values); 320,000 compounds, 0.6% hits; AID 2629, 2010; in the data active = inhibition mostly above about 10%, no sharp cut-off; inactive = mostly below about 6.7%
Target sequence (Q9QR71 whole entry, looked up): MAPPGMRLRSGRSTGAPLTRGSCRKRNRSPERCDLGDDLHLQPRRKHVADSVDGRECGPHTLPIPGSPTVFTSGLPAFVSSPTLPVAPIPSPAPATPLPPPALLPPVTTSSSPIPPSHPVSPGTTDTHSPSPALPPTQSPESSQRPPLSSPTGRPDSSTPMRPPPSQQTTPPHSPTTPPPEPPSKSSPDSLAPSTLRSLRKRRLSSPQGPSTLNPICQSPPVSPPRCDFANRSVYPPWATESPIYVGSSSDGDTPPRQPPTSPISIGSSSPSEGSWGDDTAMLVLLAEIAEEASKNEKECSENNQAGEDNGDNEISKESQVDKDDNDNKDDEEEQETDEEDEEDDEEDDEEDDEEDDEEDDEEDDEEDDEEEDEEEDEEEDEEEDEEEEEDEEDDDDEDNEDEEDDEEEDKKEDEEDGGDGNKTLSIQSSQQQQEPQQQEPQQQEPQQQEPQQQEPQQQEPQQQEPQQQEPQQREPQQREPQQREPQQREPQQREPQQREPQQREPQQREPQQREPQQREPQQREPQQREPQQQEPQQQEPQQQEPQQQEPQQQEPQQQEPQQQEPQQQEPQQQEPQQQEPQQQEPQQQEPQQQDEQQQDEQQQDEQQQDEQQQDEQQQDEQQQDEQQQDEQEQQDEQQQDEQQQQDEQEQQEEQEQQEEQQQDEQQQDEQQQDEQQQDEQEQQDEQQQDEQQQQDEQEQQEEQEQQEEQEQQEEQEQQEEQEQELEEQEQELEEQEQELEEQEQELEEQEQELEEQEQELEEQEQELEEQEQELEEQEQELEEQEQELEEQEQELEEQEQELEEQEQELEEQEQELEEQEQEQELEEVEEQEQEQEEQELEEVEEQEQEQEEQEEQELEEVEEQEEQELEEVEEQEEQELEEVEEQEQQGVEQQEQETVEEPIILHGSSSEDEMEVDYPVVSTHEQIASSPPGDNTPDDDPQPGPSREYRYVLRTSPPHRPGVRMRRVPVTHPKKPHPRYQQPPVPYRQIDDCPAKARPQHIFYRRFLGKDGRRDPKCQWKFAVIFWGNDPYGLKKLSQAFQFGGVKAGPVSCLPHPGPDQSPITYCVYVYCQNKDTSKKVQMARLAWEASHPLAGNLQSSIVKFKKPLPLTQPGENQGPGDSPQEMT
TRPN1 ag: zebrafish TRPN1 channel agonists, primary screen, cell-based, HEK293, calcium fluorescence. transient receptor potential cation channel N1 (TRPN1/NompC), Danio rerio. HEK293 zebrafish TRPN1-YFP, Fluo-8 calcium fluorescence; 100% = response to 87 µM carbachol. activation, % at 3 µM. 220,000 compounds, 0.18% hits;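 active = activation above its plate's cutoff, the mean activation of test wells on that plate plus 3 SD, cut at about 19% in these data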
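Control set: carbachol 87 µM as high control, DMSO as low control; system: HEK293 stable line with zebrafish TRPN1-YFP; read-out: % activation versus carbachol response; detection: intracellular calcium fluorescence with Fluo-8; doses: single test compound dose, 3 µM nominal, 0.3% DMSO; schedule: dye 1 h 37 °C plus 30 min RT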
A number is an active result; i = inactive; nt = not tested or not shown; ! = not confirmed by another sample. A selection: hits, their analogues and other compounds. The true share with any hit is near 3.4%.

SMILES | GPR7 antagonist | TAAR1 antagonist | TRPML3 ag | TAAR1 agonist | LANA-H2A inh | TRPN1 ag
O=C(Nc1cccnc1)c1cc(-c2ccc(F)cc2)on1 | i | i | i | i | i | i
CC(C)(C)c1ccc(NC(=O)COC(=O)C2(C)CC2(Cl)Cl)cc1 (stereo not given) | i | 52.0 | i | i | i | i
CCOCCCn1c(=NC(=O)c2cccs2)c(C#N)cc2c(=O)n3cccc(C)c3nc21 | i | i | i | i | 27.9 | i
O=C(O)c1ccccc1C(=O)N1CCN(S(=O)(=O)c2cccc(C(F)(F)F)c2)CC1 | nt | i | nt | i | 43 | nt
CN1CCc2c(sc(/N=C/c3c[nH]c4ccccc34)c2C#N)C1 | i | i | i | i | 38.3 | i
Cc1ccc(Nc2ccc([N+](=O)[O-])cn2)cc1Cl | i | 54 | nt | i | i | nt
CSC(=NC#N)N1CCN(c2ccccn2)CC1 | i | i | i | i | 30 | i
COC(=O)Cn1cnc2c(NC(=O)c3ccccc3)ncnc21 | nt | i | nt | i | nt | nt
COc1cc2ccccc2cc1C(=O)N(CCN(C)C)c1nc2c(F)cc(F)cc2s1 | i | i | nt | i | i | nt
Cn1c(N2CCCCC2)nc2c1c(=O)[nH]c(=O)n2C | i | i | i | i | i | i
CCOc1cc(OCC)cc(C(=O)N2CCC[C@@H]2C(=O)N2CCC[C@@H]2C(=O)NCc2cccc(OC)c2)c1 | nt | i | nt | i | nt | nt
Cc1ccc(CCN2CC(C(=O)N3CCN(c4ccc(F)cc4)CC3)CC2=O)cc1 (stereo not given) | i | i | i | i | 22 | i
CCN1C[C@@H]2[C@@H]3C(=O)N(Cc4ccccc4)C(=O)[C@@H]3[C@](C)(C1=O)N2C(=O)c1ccc(Cl)c(Cl)c1 | nt | i | nt | i | nt | nt
COc1cc(/C=C(\C#N)c2nc3ccccc3[nH]2)c([N+](=O)[O-])cc1OCc1ccccc1 | i | 53.9 | i | i | i | i
CC(C)(C)NC(=O)C(c1ccc(C(F)(F)F)cc1)n1c(=O)c(-c2cc3ccccc3[nH]2)nc2ccccc21 (stereo not given) | nt | i | nt | i | nt | nt
OC(c1cc(C(F)(F)F)nc2c(Cl)cc(Cl)cc12)C1CCCCN1 (stereo not given) | 45 | i | i | i | i | i
Cc1ccc(C)c(-c2cc(C(=O)NNC(=S)NCC(C)C)c3ccccc3n2)c1 | i | 50 | i | i | i | i
CC(C)CCN1CCNC(=O)C1CC(=O)N(C)CCCN1CCOCC1 (stereo not given) | i | i | nt | i | i | nt
O=C(Oc1ccc(/C=N/NC(=O)c2ccccc2F)cc1)c1ccccc1 | i | i | nt | i | i | nt
O=C(NCC1CCN(C(=O)C(=O)c2cc3ccccc3o2)CC1)c1ccc2c(c1)OCC2 | nt | i | nt | i | nt | nt
COc1ccc(OC)c(/C=N\NC(=O)c2cc3c(ccc4ccccc43)o2)c1 | i | i | nt | i | i | nt
Cc1cc(-c2n[nH]c(=S)n2Cc2ccccc2)cs1 | 22.1 | i | i | i | i | i
FC(F)(F)c1cccc(NC(=S)NCc2ccc(Cl)cc2)c1 | 28 | i | i | i | i | i
Cc1ccc2c(c1)C1CN(C)CCC1N2C(=O)COc1ccc(N(C)C(=O)C(C)(C)C)cc1 (stereo not given) | i | i | i | i | i | i
Cc1ccc(NC(=O)CN(C)C(=O)CSc2nnc(N)s2)cc1 | nt | i | nt | i | i | nt
SMILES | GPR7 antagonist | TAAR1 antagonist | TRPML3 ag | TAAR1 agonist | LANA-H2A inh | TRPN1 ag
O=C(Cc1cccc(NC(=O)C2CCCN(C(=O)C3CCC3)C2)c1)Nc1cccc(C(=O)N2CCCC2)c1 (stereo not given) | nt | i | nt | i | i | nt
CCN(CC)c1ccc(SS(=O)(=O)O)cc1 | i | i | i | i | 35.0! | i
O=C(O)c1ccccc1-c1ccccc1C(=O)NCc1cccc(C(F)(F)F)c1 | i | i | i | i | 18 | i
CC(C)C(c1nnnn1C1CCCC1)N1CCC(C(N)=O)CC1 (stereo not given) | i | i | i | i | i | i
O=C(Cc1ccc(Cl)cc1)Nc1ccncc1 | i | i | i | i | i | i
CCN(C(=O)Cn1nc(C)c([N+](=O)[O-])c1C)C1CCS(=O)(=O)C1 (stereo not given) | nt | i | nt | i | i | nt
COCCCn1c(=NC(=O)c2ccccc2)c(C#N)cc2c(=O)n3cccc(C)c3nc21 | i | i | 24.6 | i | 27.4 | 37.4
Cc1[nH]c2ccccc2c1C(=O)c1c(N)[nH]c(C(=O)c2ccc(Br)cc2)c1-c1ccc(Br)cc1 | nt | i | nt | i | nt | nt
C=CCCC(=O)N1C[C@H]2CCN(C)[C@H]2C[C@H]1c1ccc(Br)cc1 | nt | i | nt | i | nt | nt
COc1ccccc1N1CCN(C(=O)c2ccc3c(c2)NC(=O)C(CSCc2ccccc2C)N3)CC1 (stereo not given) | i | nt | nt | nt | i | nt
COc1cccc(NC(=O)c2ccc3nc(C)c(N(C)Cc4ccc(NC(C)=O)cc4)n3c2)c1 | nt | i | nt | i | nt | nt
CCc1ccc(C(O)c2ncc(-c3ccc(C)cc3)[nH]2)cc1 (stereo not given) | nt | i | nt | i | nt | nt
COc1ccc(C(=O)/C(=C\c2ccco2)N2C=CC=CC2=C(C#N)C#N)cc1 | 47 | nt | i | nt | i | i
CSc1ccc(S(=O)(=O)Nc2ccc(F)cc2)cc1 | i | i | i | 39 | i | i
CCC(NC(=O)c1cc(COc2ccc(C)nc2)on1)c1ccc(C)cc1 (stereo not given) | i | i | nt | 49.2 | i | nt
CC1CCCCC1NC(=O)C1CCN(S(=O)(=O)N2CCOCC2)CC1 (stereo not given) | i | i | i | i | 26 | i
CCCCCOC(=O)C1=C(C)Nc2ncnn2C1c1cccs1 (stereo not given) | i | 57 | i | i | i | i
CC(=O)Nc1ccc(Nc2ncnc3c2cnn3-c2ccccc2)cc1 | i | i | i | 38 | i | i
